Env fusion inh: inhibitors of HIV Env-mediated cell fusion; inhibition, % at 12.3 µM; AID 651610; 1.1% of 360,000 active; HeLa-JRFL Env/CEM21 cell fusion, luciferase;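 active means mean replicate inhibition score of at least 50 and every replicate individually at or above 50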
F508del corr: CFTR F508del correction in bronchial cells | activity (quench increase), % at 7.58 µM | AID 720511 | 0.36% of 350,000 active | CFBE cells, YFP halide quenching; stimulated with forskolin plus potentiator P3; % fluorescence drop versus neutral controls;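 active means mean added fluorescence quench of at least 8% versus neutral control, with both replicates also reaching 8%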;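 further: cells transiently co-express mutant CFTR-F508del with the halide-sensitive YFP; corrector assay measuring rescue of mutant channel to the surface after 24 h compound exposure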
INS-1E GSIS act: primary screen for activators of insulin secretion dependent on glucose, INS-1E cells, GLuc reporter luminescence | AID 743287 | INS-1E GLuc reporter insulin secretion, 2-3 h | 0.61% of 370,000 active | activation, % at 16.6 µM;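 active means lowest replicate activation of at least 40%, so every replicate reaches that level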
miR-122 sensor: miR-122 inhibition in Huh7 cells | Huh7 miR-122 Renilla luciferase sensor, 48 h; neutral wells = 0, positive control = 100 | 0.3% of 340,000 active | activation (reporter increase), % at 12.5 µM;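 active means mean replicate activation score at least 90 and every replicate individually at or above 90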;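 further: higher luciferase means less miR-122 activity so hits act as miR-122 inhibitors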
Ecoli rRNA inh: selective bacterial rRNA inhibition in E. coli | 1.6% of 350,000 active | AID 720706 | E. coli WT GFP vs humanized-ribosome RFP mutants, fluorescence, 24 h; active compounds read low; DMSO median 0, no signal -100 | GFP signal change (wild-type ribosome), % (concentration not given with the values);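 active means significant combined selectivity score with lowered wild-type GFP, culture density cut under 30%, mutant RFP and density less affected; inactive means any of these conditions unmet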
Cneo AK release: causes C. neoformans cell lysis. adenylate kinase release luminescence, 4 h; normalised: neutral wells 0, clomiphene wells 100. lysis activity, % at 15 µM. 0.2% of 360,000 active;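 active means mean lysis activity across replicates of at least 80%, whatever share of replicates individually reach that level; inactive means mean lysis activity below 80%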
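Test system: log-phase Cryptococcus neoformans yeast cells. Input: 5 × 10^6 yeast cells/mL. Medium: fresh YPD growth medium. Doses: single dose. Incubation: static 4 h at 37 °C with compound, 1 h detection. Measured by: luminescent adenylate kinase detection reagent. Read-out: signal increase indicating cell lysis. Benchmarks: Clomiphene.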
Of the large screens only hits and unclear results are named; the others gave an inactive call; [ ] = dose if it differs, or a comment. Shown are actives, neighbours in structure and some others; about 3.1% of the full set was active somewhere.

O=C(Nc1nc(-c2ccc3c(c2)OCCO3)cs1)C1CCCC1	Ecoli rRNA inh -34 (no result: miR-122 sensor, Cneo AK release)
CCCNC(=O)C[C@@H]1CC[C@@H]2[C@H](COc3ccc(NC(=O)Cc4cccs4)cc3C(=O)N2C)O1	none
Nc1ccn(C2OC(CO)C(O)C2F)c(=O)n1 (stereo not given)	Env fusion inh 75 (no result: Ecoli rRNA inh)
CC(=O)Nc1nc2c(s1)CCc1ccccc1-2	none
C/C=C/c1ccc([C@H]2[C@@H](CO)N(C(C)=O)C23CN(C(=O)NC2CCCCC2)C3)cc1	none (no result: Env fusion inh, miR-122 sensor, Cneo AK release)
Cc1c(C(=O)Nc2ccccn2)oc2ccccc12	miR-122 sensor 95 (no result: Env fusion inh)
CN1CCC(N(C)S(=O)(=O)c2ccc(NC(=O)COc3cccc(Cl)c3)cc2)CC1	INS-1E GSIS act 64 (no result: miR-122 sensor, Cneo AK release)
O=C(Nc1ccc(-c2nc3ccccc3o2)cc1)c1ccc(N2CCOCC2)c([N+](=O)[O-])c1	none (no result: Env fusion inh, miR-122 sensor, Cneo AK release)
C[C@H](CO)N1C[C@H](C)[C@H](CN(C)C(=O)Nc2ccc(F)cc2)Oc2cc(-c3ccc(F)cc3)ccc2S1(=O)=O	none (no result: Cneo AK release)
CCC(C)(C)c1ccc(OCCCC[n+]2ccc(C)cc2)c(C(C)(C)CC)c1	Env fusion inh 127, INS-1E GSIS act 560 (no result: F508del corr, miR-122 sensor, Ecoli rRNA inh, Cneo AK release)
C[C@@H]1CN([C@H](C)CO)C(=O)c2cccc(NC(=O)Nc3ccc4c(c3)OCO4)c2O[C@H]1CN(C)S(C)(=O)=O	none
Fc1ccc(N2CCN(c3nc(CN4CCOCC4)nc4scc(-c5ccccc5)c34)CC2)cc1	Ecoli rRNA inh -24.9 (no result: miR-122 sensor, Cneo AK release)
COc1cc(CNCCO)cc(Br)c1OCc1ccccc1Cl	none (no result: F508del corr, INS-1E GSIS act, Ecoli rRNA inh)
Cc1ccc(S(=O)(=O)Nc2ccc(C(=O)Nc3cc(C)on3)cc2)cc1	miR-122 sensor 115.4 (no result: F508del corr, Ecoli rRNA inh)
Fc1cccc(-c2nnn3c2nc(Cl)c2ccccc23)c1	INS-1E GSIS act 45
O=C(NCc1cccs1)c1cccc(S(=O)(=O)N2CCCCC2)c1	none (no result: F508del corr, INS-1E GSIS act, Ecoli rRNA inh)
CCN(CC)c1ccc(/C=N/NC(=O)c2ccco2)c(O)c1	F508del corr 34.6, Ecoli rRNA inh -39.3 (no result: miR-122 sensor, Cneo AK release)
O=C(N[C@H]1CC[C@@H](CCNS(=O)(=O)c2ccc(Cl)cc2)O[C@@H]1CO)c1cccc(F)c1	none (no result: miR-122 sensor)
CCOc1cc(S(=O)(=O)NCc2ccccc2)c(OCC)cc1-n1cnnn1	none (no result: F508del corr)
COc1ccc(S(=O)(=O)NCc2ccccc2)cc1Br	miR-122 sensor 192
COC(=O)C[C@@H]1CC[C@@H]2[C@H](COc3ccc(NC(=O)c4cc(C)on4)cc3C(=O)N2C)O1	F508del corr 14 (no result: Env fusion inh)
COC(=O)C12OCC34C(CC5C(C)=C(O)C(=O)CC5(C)C3C(O)C1O)OC(=O)C(OC(=O)C=C(C)C)C24 (stereo not given)	Env fusion inh 64 (no result: Cneo AK release)
O=C(Nc1nc2ccsc2c(=O)s1)c1ccco1	none (no result: INS-1E GSIS act, Ecoli rRNA inh)
COc1ccccc1-c1cnc2c(c1)C(=O)N([C@H](C)CO)C[C@@H](C)[C@@H](CN(C)C(C)=O)O2	INS-1E GSIS act 42.5
O=C(Nc1cccnc1)c1cnn2c(C(F)F)cc(C3CC3)nc12	INS-1E GSIS act 60 (no result: Env fusion inh, F508del corr, Ecoli rRNA inh)
CC1=NN(C(N)=S)C(=O)C1N=Nc1c(Cl)cc([N+](=O)[O-])cc1Cl (stereo not given)	Ecoli rRNA inh -26
C[C@H]1CN([C@@H](C)CO)S(=O)(=O)c2ccc(-c3ccc(F)cc3)cc2O[C@H]1CN(C)S(C)(=O)=O	none
COc1ccc(C(CC(=O)N2CCCC(C)C2)c2c(OC)cc(OC)c3c(-c4ccccc4)cc(=O)oc23)cc1 (stereo not given)	miR-122 sensor 92
CC(C)C[C@H](NC(=O)c1nc[nH]c1C(=O)NC1CCN(C(=O)OC(C)(C)C)CC1)C(=O)OC(C)(C)C	INS-1E GSIS act 346
CNc1nc(NCc2ccc(C)cc2C)c2sccc2n1	none
Nc1ccn([C@@H]2O[C@H](CO)[C@@H](O)[C@@H]2O)c(=O)n1	F508del corr 19 (no result: Ecoli rRNA inh)
Cc1nccn1-c1ncnc2sc3c(c12)CCCC3	INS-1E GSIS act 67 (no result: Env fusion inh, F508del corr, Ecoli rRNA inh, Cneo AK release)
CN1C(=O)c2cc(NC(=O)Cc3ccccc3)ccc2OC[C@@H]2O[C@@H](CC(=O)NC3CCC3)CC[C@H]21	none (no result: Env fusion inh)
O=C(CSCc1nc2c(nnn2Cc2ccc(F)cc2)c(=O)[nH]1)Nc1c(Cl)cc(Cl)cc1Cl	none (no result: INS-1E GSIS act, miR-122 sensor, Ecoli rRNA inh, Cneo AK release)
C[C@H]1CC=CC[C@H](c2ccccc2)NC(=O)[C@H](Cc2ccccc2)N(C)C(=O)c2ccccc2O1 (mixture of isomers)	none (no result: Env fusion inh, F508del corr, miR-122 sensor, Cneo AK release)
CO[C@H]1CN(C)C(=O)c2ccc(NC(=O)Cc3ccccc3)cc2OC[C@H](C)N(C)C[C@@H]1C	none (no result: Env fusion inh, miR-122 sensor, Cneo AK release)
O=C(Nc1cc(Br)ccc1O)c1cnn2c(C(F)F)cc(C3CC3)nc12	none (no result: miR-122 sensor, Cneo AK release)
CC(C)(C)NC(=O)C(c1cccs1)N(Cc1ccco1)C(=O)c1csnn1 (stereo not given)	none (no result: miR-122 sensor)
COc1cc(/C=C/C(=O)Nc2ccc(N3CCCCC3)c(S(=O)(=O)Nc3ccccc3Cl)c2)cc(OC)c1OC	miR-122 sensor 288.7 (no result: F508del corr, Ecoli rRNA inh, Cneo AK release)
COc1ccc(S(=O)(=O)N(C)C[C@H]2Oc3ccc(NC(=O)Nc4cccc5ccccc45)cc3CC(=O)N([C@H](C)CO)C[C@H]2C)cc1	none (no result: Cneo AK release)
COc1ccc(/C=C/C(=O)Nc2sc3c(c2C(=O)NCc2cccnc2)CCCC3)cc1	none (no result: F508del corr)
COc1cc(/C=C(\C#N)C(=O)NCCc2ccccc2)cc(OC)c1O	Ecoli rRNA inh -31 (no result: miR-122 sensor, Cneo AK release)
COc1ccc(C(=O)Nc2ccc3c(c2)C(=O)c2ccccc2C3=O)cc1OC	INS-1E GSIS act 62 (no result: F508del corr, miR-122 sensor, Ecoli rRNA inh, Cneo AK release)
O=C1c2ccccc2C(=O)c2c1cccc2N1CCCC1	F508del corr 8.0 (no result: INS-1E GSIS act, Ecoli rRNA inh)
C[C@@H]1CN([C@@H](C)CO)C(=O)c2cc(NC(=O)C3CCCCC3)ccc2O[C@H]1CN(C)C(=O)Nc1cccc2ccccc12	none
O=C(C[C@H]1C[C@@H]2c3cc(NC(=O)c4cccnc4)ccc3O[C@@H]2[C@@H](CO)O1)NC1CCCC1	none (no result: Env fusion inh, miR-122 sensor, Cneo AK release)
COc1ccc(C(=O)C2CCCN(C(=O)c3n[nH]c4c3CCCC4)C2)cc1OC (stereo not given)	INS-1E GSIS act 67
CNC[C@H]1Oc2ncc(-c3ccccc3C)cc2C(=O)N([C@H](C)CO)C[C@H]1C	none (no result: Ecoli rRNA inh)
O=C(C[C@@H]1C[C@H]2c3cc(NC(=O)C4CCC4)ccc3O[C@H]2[C@@H](CO)O1)NCc1cccc(F)c1	none
CC1(Oc2ccc3ccccc3c2)CCN(Cc2cccn2-c2nccs2)C1 (stereo not given)	Env fusion inh 70 (no result: miR-122 sensor)
C[C@@]12C(C[C@H](O)[C@@]34C[C@@H](CCC13)[C@@H](CO)C4=O)[C@](C)(C(=O)O)CC[C@@H]2O (stereo not given in full)	none
